Calls of active or inactive are those of the source. No cut-off for these calls is given here.
How the values were obtained:
RAW264.7 = assay: Antiinflammatory activity in mouse RAW264.7 cells assessed as inhibition of LPS-induced nitric oxide production after 24 hrs by Griess reagent assay; assay type: functional, cell-based; details: RAW264.7, 24 h
Procedure, shortened: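 RAW264.7 murine macrophages grown in DMEM with 10% heat-inactivated FBS at 37 °C, 5% CO2. After 24 h, medium renewed; compounds added at 0, 1, 5, 10 or 20 µg/mL with LPS 1 µg/mL, then 24 h incubation. Supernatant nitrite measured with Griess reagent, absorbance 540 nm. Results given as percent of untreated control. Mean ± SD of three experiments, each in triplicate.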

[1] = Cytotoxicity against mouse RAW264.7 cells assessed as cell viability by modified MTT assay; assay type: cell-based; parameters: concentration or dose not given beside the values; details: read-out: Activity
Procedure, shortened: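 RAW264.7 cells after the same LPS (1 µg/mL) and compound (0-20 µg/mL) 24 h exposure used for NO measurement. MTT (5 mg/mL stock in PBS, 10 µL per 100 µL culture) added for 4 h at 37 °C. Formazan dissolved in DMSO and read at 550 nm. Untreated cells taken as 100% viability.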

HeLa = assay: Cytotoxicity against human HeLa cells at 20 uM by modified MTT assay; assay type: functional, cell-based
KB = assay: Cytotoxicity against human KB cells at 20 uM by modified MTT assay; assay type: functional, cell-based
Daoy = assay: Cytotoxicity against human DaOY cells at 20 uM by modified MTT assay; assay type: functional, cell-based
WiDr = assay: Cytotoxicity against human WiDr cells at 20 uM by modified MTT assay; assay type: functional, cell-based
[2] = test system: Radical scavenging activity; assay: Antioxidant activity assessed as DPPH radical scavenging activity after 30 mins by ELISA; assay type: functional
Procedure, shortened: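 Sample (200-3.125 µg/mL) or quercetin (25-3.125 µg/mL), 120 µL, mixed with 30 µL of 0.75 mM DPPH in methanol. Shaken in the dark at room temperature for 30 min, then absorbance read at 517 nm. Methanol in place of sample served as negative control. ED50 is the concentration giving 50% reduction of DPPH radicals.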

| Structure (SMILES) | IC50 (RAW264.7) [µM] | viability [1] [%] | Activity (HeLa) | Activity (KB) | Activity (Daoy) | Activity (WiDr) | ED50 [2] |
| --- | --- | --- | --- | --- | --- | --- | --- |
| C[C@@H]1O[C@@H](O[C@H]2[C@H](Oc3c(-c4ccc(O)c(O)c4)oc4cc(O)cc(O)c4c3=O)O[C@@H](C)[C@H](O)[C@H]2O)[C@H](O)[C@H](O)[C@H]1O | 32.9 | > 80 | inactive | inactive | inactive | inactive | 16.6 µM |
| C[C@@H]1O[C@@H](O[C@H]2C(Oc3c(-c4ccc(O)cc4)oc4cc(O)cc(O)c4c3=O)O[C@@H](C)[C@H](O)[C@H]2O)[C@H](O)[C@H](O)[C@H]1O (stereo partly specified) | 40.1 | > 80 | inactive | inactive | inactive | inactive |  |
| O=c1c(O)c(-c2ccc(O)cc2O)oc2cc(O[C@@H]3O[C@H](CO)[C@@H](O)[C@H](O)[C@H]3O)cc(O)c12 | 39.1 | > 80 | inactive | inactive | inactive | inactive | 22.2 µM |
| CC1(C)[C@@H](O)CC[C@]2(C)C3=C(CC[C@@H]12)CO[C@H](C1=CCOC1=O)C3 | 12.2 | > 80 | inactive | inactive | inactive | inactive |  |
| C[C@@H]1O[C@@H](O[C@H]2[C@H](O[C@H]3CC[C@]4(C)C5=C(CC[C@H]4C3(C)C)CO[C@H](C3=CCOC3=O)C5)O[C@H](CO)[C@@H](O)[C@@H]2O)[C@H](O)[C@H](O)[C@H]1O [ALPINDENOSIDE A] | 34.2 | > 80 | inactive | inactive | inactive | inactive | > 200 µg/mL |
| C[C@@H]1O[C@@H](O[C@H]2[C@H](O[C@H]3CC[C@]4(C)C5=C(CC[C@H]4C3(C)C)CO[C@@H](C3=CCOC3=O)C5)O[C@H](CO)[C@@H](O)[C@@H]2O)[C@H](O)[C@H](O)[C@H]1O [ALPINDENOSIDE B] | 49.3 | > 80 | inactive | inactive | inactive | inactive | > 200 µg/mL |
| C[C@@H]1O[C@@H](O[C@H]2[C@H](O[C@H]3CC[C@]4(C)[C@@H]5C[C@H](C6=CCOC6=O)OC(O)[C@@H]5CC[C@H]4C3(C)C)O[C@H](CO)[C@@H](O)[C@@H]2O)[C@H](O)[C@H](O)[C@H]1O (stereo partly specified) [ALPINDENOSIDE C] | 38 | > 80 | inactive | inactive | inactive | inactive | > 200 µg/mL |
| CC(=O)OC[C@H]1O[C@@H](O[C@H]2CC[C@]3(C)[C@H]4C[C@H](C5=CCOC5=O)OC(O)[C@@H]4CC[C@H]3C2(C)C)[C@H](O[C@@H]2O[C@@H](C)[C@H](O)[C@@H](O)[C@H]2O)[C@@H](O)[C@@H]1O (stereo partly specified) [ALPINDENOSIDE D] | 30 | > 80 | inactive | inactive | inactive | inactive | > 200 µg/mL |
| CC1(C)[C@@H](O)CC[C@]2(C)C3=C(CC[C@@H]12)CO[C@@H](C1=CCOC1=O)C3 [AULACOCARPINOLIDE] | 44.6 | > 80 | inactive | inactive | inactive | inactive |  |
| C=C(CO)[C@H]1C[C@@H]2[C@@H](CC[C@H]3C(C)(C)[C@@H](O[C@@H]4O[C@H](CO)[C@@H](O)[C@H](O)[C@H]4O[C@@H]4O[C@@H](C)[C@H](O)[C@@H](O)[C@H]4O)CC[C@]23C)[C@H]1O [NORALPINDENOSIDE A] | 31.8 | > 80 | inactive | inactive | inactive | inactive | > 200 µg/mL |
| C=C(C)[C@H]1C[C@@H]2[C@@H](CC[C@H]3C(C)(C)[C@@H](O[C@@H]4O[C@H](CO)[C@@H](O)[C@H](O)[C@H]4O[C@@H]4O[C@@H](C)[C@H](O)[C@@H](O)[C@H]4O)CC[C@]23C)[C@H]1O [NORALPINDENOSIDE B] | 44.3 | > 80 | inactive | inactive | inactive | inactive | > 200 µg/mL |
| O=c1c(O)c(-c2ccc(O)c(O)c2)oc2cc(O)cc(O)c12 [QUERCETIN] | 9.6 |  |  |  |  |  | 18 µM |

From ChEMBL document CHEMBL1152398, “Labdane diterpenoid glycosides from Alpinia densespicata and their nitric oxide inhibitory activities in macrophages” (J Nat Prod, 2009)
